Experimental data as given in ChEMBL document CHEMBL1649324, “In vitro activity of tebipenem, a new oral carbapenem antibiotic, against beta-lactamase-nonproducing, ampicillin-resistant Haemophilus influenzae” (2010).
Values after ≈ are worked out from the molar mass of the structure shown.

How the values were obtained:
Type in all cases: functional
Haemophilus influenzae [1] = test: Antimicrobial activity against gBLPACR-1 Haemophilus influenzae by agar dilution method
Procedure, shortened: (§1)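 Agar dilution on Mueller-Hinton agar with 0.5% yeast extract, 2% defibrinated heat-treated horse blood and 15 μg/ml β-NAD+. Plates were incubated 20 h at 37°C in 5% CO2, and the MIC was read. Clinical pediatric isolates (2005–2008) were assigned to genetic resistance classes by PCR.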

Haemophilus influenzae [2] = test: Antimicrobial activity against gLow-BLNAR Haemophilus influenzae by agar dilution method; procedure, shortened: as §1
Haemophilus influenzae [3] = test: Antimicrobial activity against gBLNAS Haemophilus influenzae by agar dilution method; procedure, shortened: as §1
Haemophilus influenzae [4] = test: Antimicrobial activity against gBLPAR-TEM1 Haemophilus influenzae by agar dilution method
Procedure, shortened: (§2)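 Agar dilution MICs on Mueller-Hinton agar with 0.5% yeast extract, 2% defibrinated heat-treated horse blood and 15 μg/ml β-NAD+. Plates read after 20 h at 37°C in 5% CO2. Paediatric clinical isolates (2005–2008) assigned to genetic β-lactam resistance class by PCR. Values are MIC range, MIC50 and MIC90 per class.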

Haemophilus influenzae [5] = test: Antimicrobial activity against gBLNAR Haemophilus influenzae by agar dilution method; procedure, shortened: as §2
Haemophilus influenzae [6] = test: Antimicrobial activity against gBLPACR-2 Haemophilus influenzae by agar dilution method; procedure, shortened: as §2
Haemophilus influenzae [7] = test: Bactericidal activity against gBLNAR Haemophilus influenzae JPH002 assessed as reduction in bacterial load at MIC after 2 hrs by time-kill analysis in presence of 10% human serum
Procedure, shortened: (§3)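 Colonies precultured on chocolate agar were suspended in MH broth to 0.5 McFarland, diluted 10-fold in MH broth with yeast extract, horse blood and β-NAD+, then grown 120 min at 37°C. 500 μl was inoculated into 9.5 ml of the same supplemented broth containing drug at the MIC or 2× MIC, with or without 10% fresh human serum. Tubes were incubated static and viable counts sampled at set intervals.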

Haemophilus influenzae [8] = test: Bactericidal activity against gBLNAR Haemophilus influenzae JPH002 assessed as reduction in bacterial load at MIC after 6 hrs by time-kill analysis in presence of 10% human serum; procedure, shortened: as §3
Haemophilus influenzae [9] = test: Bactericidal activity against gBLNAR Haemophilus influenzae JPH1306 assessed as reduction in bacterial load at MIC after 6 hrs by time-kill analysis; procedure, shortened: as §3
Haemophilus influenzae [10] = test: Bactericidal activity against gBLNAR Haemophilus influenzae JPH002 assessed as reduction in bacterial load at MIC after 4 hrs by time-kill analysis; procedure, shortened: as §3
Haemophilus influenzae [11] = test: Bactericidal activity against gBLNAR Haemophilus influenzae JPH002 assessed as reduction in bacterial load at MIC after 6 hrs by time-kill analysis; procedure, shortened: as §3
Haemophilus influenzae [12] = test: Bactericidal activity against gBLNAR Haemophilus influenzae JPH1306 assessed as reduction in bacterial load at MIC after 2 hrs by time-kill analysis in presence of 10% human serum; procedure, shortened: as §3
Haemophilus influenzae [13] = test: Bactericidal activity against gBLNAR Haemophilus influenzae JPH1306 assessed as reduction in bacterial load at MIC after 4 hrs by time-kill analysis in presence of 10% human serum; procedure, shortened: as §3
Haemophilus influenzae [14] = test: Bactericidal activity against gBLNAR Haemophilus influenzae JPH002 assessed as reduction in bacterial load at MIC after 4 hrs by time-kill analysis in presence of 10% human serum; procedure, shortened: as §3
Haemophilus influenzae [15] = test: Bactericidal activity against gBLNAR Haemophilus influenzae JPH1306 assessed as reduction in bacterial load at MIC after 6 hrs by time-kill analysis in presence of 10% human serum; procedure, shortened: as §3
Haemophilus influenzae [16] = test: Bactericidal activity against gBLNAR Haemophilus influenzae JPH1306 assessed as reduction in bacterial load at MIC after 4 hrs by time-kill analysis; procedure, shortened: as §3

SMILES | MIC (Haemophilus influenzae [1]) | MIC50 (Haemophilus influenzae [2]) | MIC90 (Haemophilus influenzae [2]) | MIC50 (Haemophilus influenzae [3]) | MIC90 (Haemophilus influenzae [3]) | MIC (Haemophilus influenzae [4]) | MIC50 (Haemophilus influenzae [5]) | MIC90 (Haemophilus influenzae [5]) | MIC (Haemophilus influenzae [6]) | MIC (Haemophilus influenzae [2]) | log10cfu (Haemophilus influenzae [7]) | log10cfu (Haemophilus influenzae [8]) | log10cfu (Haemophilus influenzae [9]) | log10cfu (Haemophilus influenzae [10]) | log10cfu (Haemophilus influenzae [11]) | log10cfu (Haemophilus influenzae [12]) | log10cfu (Haemophilus influenzae [13]) | log10cfu (Haemophilus influenzae [14]) | log10cfu (Haemophilus influenzae [15]) | log10cfu (Haemophilus influenzae [16])
CC1(C)S[C@@H]2[C@H](NC(=O)[C@H](N)c3ccc(O)cc3)C(=O)N2[C@H]1C(=O)O [AMOXICILLIN] | 8 µg/mL (≈ 21.9 µM) | 2 µg/mL (≈ 5.47 µM) | 4 µg/mL (≈ 10.9 µM) | 0.5 µg/mL (≈ 1.37 µM) | 0.5 µg/mL (≈ 1.37 µM) | 8 µg/mL (≈ 21.9 µM) | 8 µg/mL (≈ 21.9 µM) | 32 µg/mL (≈ 87.6 µM) | 2 µg/mL (≈ 5.47 µM) | – | – | – | – | – | – | – | – | – | – | –
CC1(C)S[C@@H]2[C@H](NC(=O)[C@H](N)c3ccccc3)C(=O)N2[C@H]1C(=O)O [AMPICILLIN] | 8 µg/mL (≈ 22.9 µM) | 1 µg/mL (≈ 2.86 µM) | 1 µg/mL (≈ 2.86 µM) | 0.25 µg/mL (≈ 0.715 µM) | 0.5 µg/mL (≈ 1.43 µM) | 8 µg/mL (≈ 22.9 µM) | 2 µg/mL (≈ 5.72 µM) | 8 µg/mL (≈ 22.9 µM) | 2 µg/mL (≈ 5.72 µM) | – | – | – | – | – | – | – | – | – | – | –
CC[C@H]1OC(=O)[C@H](C)[C@@H](O[C@H]2C[C@@](C)(OC)[C@@H](O)[C@H](C)O2)[C@H](C)[C@@H](O[C@@H]2O[C@H](C)C[C@H](N(C)C)[C@H]2O)[C@](C)(O)C[C@@H](C)CN(C)[C@H](C)[C@@H](O)[C@]1(C)O [AZITHROMYCIN] | 2 µg/mL (≈ 2.67 µM) | 2 µg/mL (≈ 2.67 µM) | 2 µg/mL (≈ 2.67 µM) | 2 µg/mL (≈ 2.67 µM) | 4 µg/mL (≈ 5.34 µM) | 1 µg/mL (≈ 1.34 µM) | 2 µg/mL (≈ 2.67 µM) | 4 µg/mL (≈ 5.34 µM) | 2 µg/mL (≈ 2.67 µM) | – | – | – | – | – | – | – | – | – | – | –
C=CC1=C(C(=O)O)N2C(=O)[C@@H](NC(=O)/C(=N\O)c3csc(N)n3)[C@H]2SC1 [CEFDINIR] | 1 µg/mL (≈ 2.53 µM) | 0.5 µg/mL (≈ 1.26 µM) | 2 µg/mL (≈ 5.06 µM) | 0.25 µg/mL (≈ 0.632 µM) | 0.5 µg/mL (≈ 1.26 µM) | 0.25 µg/mL (≈ 0.632 µM) | 8 µg/mL (≈ 20.2 µM) | 32 µg/mL (≈ 80.9 µM) | 8 µg/mL (≈ 20.2 µM) | 0.5 µg/mL (≈ 1.26 µM) | – | – | – | – | – | – | – | – | – | –
CO/N=C(\C(=O)N[C@@H]1C(=O)N2C(C(=O)O)=C(COC(C)=O)CS[C@H]12)c1csc(N)n1 [CEFOTAXIME] | 0.031 µg/mL (≈ 0.0681 µM) | 0.031 µg/mL (≈ 0.0681 µM) | 0.12 µg/mL (≈ 0.263 µM) | 0.016 µg/mL (≈ 0.0351 µM) | 0.031 µg/mL (≈ 0.0681 µM) | 0.008 µg/mL (≈ 0.0176 µM) | 0.5 µg/mL (≈ 1.1 µM) | 1 µg/mL (≈ 2.2 µM) | 0.25 µg/mL (≈ 0.549 µM) | – | – | – | – | – | – | – | – | – | – | –
CC[C@H]1OC(=O)[C@H](C)[C@@H](O[C@H]2C[C@@](C)(OC)[C@@H](O)[C@H](C)O2)[C@H](C)[C@@H](O[C@@H]2O[C@H](C)C[C@H](N(C)C)[C@H]2O)[C@](C)(OC)C[C@@H](C)C(=O)[C@H](C)[C@@H](O)[C@]1(C)O [CLARITHROMYCIN] | 8 µg/mL (≈ 10.7 µM) | 8 µg/mL (≈ 10.7 µM) | 16 µg/mL (≈ 21.4 µM) | 8 µg/mL (≈ 10.7 µM) | 16 µg/mL (≈ 21.4 µM) | 8 µg/mL (≈ 10.7 µM) | 8 µg/mL (≈ 10.7 µM) | 16 µg/mL (≈ 21.4 µM) | 8 µg/mL (≈ 10.7 µM) | – | – | – | – | – | – | – | – | – | – | –
C[C@@H](O)[C@H]1C(=O)N2C(C(=O)O)=C(S[C@@H]3CN[C@H](C(=O)N(C)C)C3)[C@H](C)[C@H]12 [MEROPENEM] | 0.063 µg/mL (≈ 0.164 µM) | 0.12 µg/mL (≈ 0.313 µM) | 0.25 µg/mL (≈ 0.652 µM) | 0.063 µg/mL (≈ 0.164 µM) | 0.12 µg/mL (≈ 0.313 µM) | 0.031 µg/mL (≈ 0.0808 µM) | 0.25 µg/mL (≈ 0.652 µM) | 0.5 µg/mL (≈ 1.3 µM) | 0.063 µg/mL (≈ 0.164 µM) | – | – | – | – | – | – | – | – | – | – | –
C[C@@H](O)[C@H]1C(=O)N2C(C(=O)O)=C(SC3CN(C4=NCCS4)C3)[C@H](C)[C@H]12 [TEBIPENEM] | 0.12 µg/mL (≈ 0.313 µM) | 0.25 µg/mL (≈ 0.652 µM) | 0.5 µg/mL (≈ 1.3 µM) | 0.063 µg/mL (≈ 0.164 µM) | 0.12 µg/mL (≈ 0.313 µM) | 0.063 µg/mL (≈ 0.164 µM) | 0.25 µg/mL (≈ 0.652 µM) | 1 µg/mL (≈ 2.61 µM) | 0.25 µg/mL (≈ 0.652 µM) | – | 3 | 3 | 3 | 3 | 3 | 3 | 3 | 3 | 3 | 3
